Laboratory results taken from PubChem BioAssay AID624096 (The Scripps Research Institute Molecular Screening Center, 2012).
“And” between values parts separate entries of the source, which are not always exact repeats. Identical values can stand only once. The source made the active and inactive calls.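 The calls were made as follows: active = compound needing at most 10 µM to cut the imipenem dose that stops bacterial growth fourfold; inactive = the rest.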

Assays:
[1] = imipenem potentiation in VIM-2 Acinetobacter isolate, late-stage follow-up, strain YMC07/8/B3323, clinical isolate, powder samples (AID 624096); conditions: VIM-2 Acinetobacter YMC07/8/B3323 growth with imipenem, OD590; measured here: max imipenem potentiation fold; stronger effect = higher value
Method in brief: (§1)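 Material: Acinetobacter cells in broth microdilution | Medium: CAMHB | Also added: Imipenem, two-fold titration | Dosing: Compound two-fold series crossed with imipenem | Schedule: Growth of at least 18 h, aerobic, 37 °C | Detection: OD590 turbidity | Read-out: CLSI MIC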

[2] = tested on: VIM-2 Acinetobacter YMC07/8/B3323 growth with imipenem, OD590; test: as above
Method in brief: as §1

| Compound | fold potentiation [1] | MIC [2] |
| --- | --- | --- |
| O=C(O)CN1C(=O)/C(=C/c2c(C(F)(F)F)ccc(Cl)c2Cl)SC1=S | 16 | 6.25 µM |
| CN1CCN(NC(=O)[C@H](Cc2ccccc2)N2C(=O)/C(=C/c3c(Cl)cccc3Cl)SC2=S)CC1 | 8 | > 25 µM (inactive) |
| CN1CCN(NC(=O)CN2C(=O)/C(=C/c3c(C(F)(F)F)ccc(Cl)c3Cl)SC2=S)CC1 | 32 | 3.12 µM |
| CN1CCN(NC(=O)C(Cc2ccc(Cl)cc2)N2C(=O)/C(=C/c3c(Cl)ccc(Cl)c3Cl)SC2=S)CC1 (stereo unspecified) | 32 | 1.56 µM |
| O=C(CN1C(=O)/C(=C/c2c(Cl)ccc(Cl)c2Cl)SC1=S)NN1CCNCC1 | 32 | 0.781 µM |
| O=C(CN1C(=O)/C(=C/c2c(Cl)cccc2Cl)SC1=S)Nc1cc([N+](=O)[O-])ccc1O |  | > 50 µM (inactive) |
| CC(=O)N1CCN(NC(=O)CN2C(=O)/C(=C/c3c(Cl)cccc3Cl)SC2=S)CC1 | 32 | 6.25 µM |
| CN1CCN(NC(=O)CN2C(=O)/C(=C/c3c(Cl)ccc(C(F)(F)F)c3Cl)SC2=S)CC1 | 16 | 3.12 µM |
| O=C(O)CN1C(=O)/C(=C/c2c(F)cccc2Cl)SC1=S | 2 | > 50 µM (inactive) |
| O=C(O)CN1C(=O)/C(=C/c2ccccc2Br)SC1=S | 2 | > 50 µM (inactive) |
| O=C(CN1C(=O)/C(=C/c2c(Cl)ccc(Cl)c2Cl)SC1=S)NN1CCCCC1 | 16 | 3.12 µM |
| CN1CCN(C(=O)CN2C(=O)/C(=C/c3c(Cl)cccc3Cl)SC2=S)CC1 | 16 | 6.25 µM |
| CN1CCN(NC(=O)CN2C(=O)/C(=C/c3ccc4ccccc4n3)SC2=S)CC1 |  | > 50 µM (inactive) |
| CN1CCN(C(=O)CN2C(=O)/C(=C/c3c(Cl)ccc(Cl)c3Cl)SC2=S)CC1 | 16 and 32 | 1.56 µM and 0.781 µM |
| CC(C)C(C(=O)NN1CCN(C)CC1)N1C(=O)/C(=C/c2c(Cl)ccc(Cl)c2Cl)SC1=S (stereo unspecified) | 32 | 1.56 µM |
| CN1CCN(NC(=O)CN2C(=O)/C(=C/c3c(F)cccc3C(F)(F)F)SC2=S)CC1 | 2 | 3.12 µM |
| O=C(O)CN1C(=O)/C(=C/c2c(F)cccc2C(F)(F)F)SC1=S | 2 | > 25 µM (inactive) |
| CN1CCN(NC(=O)CN2C(=O)/C(=C/c3ccccc3Br)SC2=S)CC1 | 4 | > 50 µM (inactive) |
| CN1CCN(NC(=O)C(Cc2ccccc2)N2C(=O)/C(=C/c3c(Cl)ccc(Cl)c3Cl)SC2=S)CC1 (stereo unspecified) | 32 | 1.56 µM |
| O=C(CN1C(=O)/C(=C/c2c(Cl)cccc2Cl)SC1=S)NCc1ccccn1 | 16 | 6.25 µM |
| CN1CCN(NC(=O)CN2C(=O)/C(=C/c3ccc(Cl)cc3)SC2=S)CC1 |  | > 50 µM (inactive) |

| Compound | fold potentiation [1] | MIC [2] |
| --- | --- | --- |
| CCOC(=O)/C=C1\SC(=S)N(CC(=O)O)C1=O |  | > 50 µM (inactive) |
| O=C(CN1C(=O)/C(=C/c2c(Cl)cccc2Cl)SC1=S)NN1CCN(S(=O)(=O)c2ccc(Cl)cc2)CC1 | 2 | > 50 µM (inactive) |
| CN1CCN(NC(=O)CN2C(=O)/C(=C/c3c(F)c(F)c(F)c(F)c3F)SC2=S)CC1 | 2 | > 50 µM (inactive) |
| O=C(O)CN1C(=O)/C(=C/c2c(Cl)cccc2Cl)SC1=S | 16 | 12.5 µM (inactive) |
| Cc1cc(C)c(/C=C2\SC(=S)N(CC(=O)O)C2=O)c(C)c1 |  | > 50 µM (inactive) |
| O=C(O)CN1C(=O)/C(=C/c2c(Cl)ccc(Cl)c2Cl)SC1=S | 16 | 6.25 µM |
| O=C(O)CN1C(=O)/C(=C/c2c(F)c(F)c(F)c(F)c2F)SC1=S | 2 | > 50 µM (inactive) |
| O=C(O)CN1C(=O)/C(=C/c2cccnc2)SC1=S |  | > 50 µM (inactive) |
| CN1CCN(NC(=O)CN2C(=O)/C(=C/c3c(F)cccc3Br)SC2=S)CC1 | 2 | > 50 µM (inactive) |
| O=C(O)CN1C(=O)/C(=C/c2c(Cl)ccc(C(F)(F)F)c2Cl)SC1=S | 8 | 6.25 µM |
| Cc1cc(C)n(NC(=O)CN2C(=O)/C(=C/c3c(Cl)cccc3Cl)SC2=S)c(=O)c1 | 32 | 1.56 µM |
| O=C(CN1C(=O)/C(=C/c2c(Cl)cccc2Cl)SC1=S)NCc1ccncc1 | 16 | 6.25 µM |
| O=C(O)CN1C(=O)/C(=C/c2ccc(F)cc2)SC1=S |  | > 50 µM (inactive) |
| CN1CCN(NC(=O)CN2C(=O)/C(=C/c3c(F)cccc3F)SC2=S)CC1 | 4 | > 25 µM (inactive) |
| O=C(O)CN1C(=O)/C(=C/c2ccc(Cl)cc2)SC1=S | 2 | > 50 µM (inactive) |
| CCOC(=O)/C=C1\SC(=S)N(CC(=O)NN2CCN(C)CC2)C1=O | 2 | > 50 µM (inactive) |
| O=C(CN1C(=O)/C(=C/c2c(Cl)cccc2Cl)SC1=S)Nc1cccnc1 | 16 | 6.25 µM |
| O=C(O)CN1C(=O)/C(=C/c2ccc3ccccc3n2)SC1=S |  | > 50 µM (inactive) |
| CN1CCN(NC(=O)CN2C(=O)/C(=C/c3ccc(F)cc3)SC2=S)CC1 |  | > 50 µM (inactive) |
| CN1CCN(NC(=O)CN2C(=O)/C(=C/c3cccnc3)SC2=S)CC1 | 4 | > 50 µM (inactive) |
| CN1CCN(NC(=O)CN2C(=O)/C(=C/c3c(Cl)ccc(Cl)c3Cl)SC2=S)CC1 | 32 and 16 | 0.781 µM and 1.56 µM and 0.391 µM |

| Compound | fold potentiation [1] | MIC [2] |
| --- | --- | --- |
| O=C(O)CN1C(=O)/C(=C/c2c(F)cccc2F)SC1=S | 2 | > 50 µM (inactive) |
| O=C(CN1C(=O)/C(=C/c2c(Cl)ccc(Cl)c2Cl)SC1=S)N1CCN(c2ccccc2Cl)CC1 |  | > 50 µM (inactive) |
| CC(C)N1CCN(NC(=O)CN2C(=O)/C(=C/c3c(Cl)cccc3Cl)SC2=S)CC1 | 32 | 6.25 µM |
| O=C(CN1C(=O)/C(=C/c2c(Cl)cccc2Cl)SC1=S)NN1CCCCC1 | 16 | 3.12 µM |
| O=C(CN1C(=O)/C(=C/c2c(Cl)cccc2Cl)SC1=S)NN1CCNCC1 | 16 | 3.12 µM |
| CC(C)(C)OC(=O)N1CCN(NC(=O)CN2C(=O)/C(=C/c3c(Cl)ccc(Cl)c3Cl)SC2=S)CC1 | 16 | 0.781 µM |
| CCN(CC)OC(=O)CN1C(=O)/C(=C/c2c(Cl)cccc2Cl)SC1=S | 8 | 12.5 µM (inactive) |
| O=C(CN1C(=O)/C(=C/c2c(Cl)cccc2Cl)SC1=S)NN1CCN(C(=O)c2ccccc2)CC1 | 16 | 3.12 µM |
| O=C(CN1C(=O)/C(=C/c2c(Cl)cccc2Cl)SC1=S)NN1CCN(Cc2ccccc2)CC1 |  | 3.12 µM |
| CC(C)(C)OC(=O)N1CCN(C(=O)CN2C(=O)/C(=C/c3c(Cl)ccc(Cl)c3Cl)SC2=S)CC1 | 16 | 6.25 µM |
| Cc1ccc(S(=O)(=O)N2CCN(NC(=O)CN3C(=O)/C(=C/c4c(Cl)cccc4Cl)SC3=S)CC2)cc1 |  | > 25 µM (inactive) |
| CN1CCN(NC(=O)CN2C(=O)/C(=C/c3ccc([N+](=O)[O-])cc3)SC2=S)CC1 |  | > 50 µM (inactive) |
| O=C(O)CN1C(=O)/C(=C/c2c(F)cccc2Br)SC1=S | 2 | > 50 µM (inactive) |
| C[N+]1(OS(C)(=O)=O)CCN(NC(=O)CN2C(=O)/C(=C/c3c(Cl)ccc(Cl)c3Cl)SC2=S)CC1 | 32 | 0.195 µM |
| O=C(CN1C(=O)/C(=C/c2c(Cl)ccc(Cl)c2Cl)SC1=S)NCc1ccccn1 | 16 and 32 | 1.56 µM |
| O=C(O)CN1C(=O)/C(=C/c2ccc([N+](=O)[O-])cc2)SC1=S | 2 | > 50 µM (inactive) |
| CC(C)(C)OC(=O)N1CCN(NC(=O)CN2C(=O)/C(=C/c3c(Cl)cccc3Cl)SC2=S)CC1 | 16 | 3.12 µM |
| Cc1cc(C)c(/C=C2\SC(=S)N(CC(=O)NN3CCN(C)CC3)C2=O)c(C)c1 | 4 | > 25 µM (inactive) |
| CN1CCN(NC(=O)CN2C(=O)/C(=C/c3c(Cl)cccc3Cl)SC2=S)CC1 | 32 | 3.12 µM and 6.25 µM |
| CN1CCN(NC(=O)CN2C(=O)/C(=C/c3c(F)cccc3Cl)SC2=S)CC1 | 32 | 3.12 µM |
